An excerpt weighted towards active compounds, which were near 4.1% of everything screened.
UBC13 polyUb = human UBC13 polyubiquitination inhibition; P61088; UBC13 polyubiquitin chain formation, TR-FRET; inhibition, % at 20 µM; 330,000 tested, 0.47% active; AID 485273; in the data active = inhibition above about 45%, passing the limit was not always enough
Apaf1 inhib = blocks human Apaf-1 apoptosome activity | O14727 | reconstituted apoptosome caspase-3 activity, DEVD-Rh110 fluorescence | inhibition, % at 20 µM | 330,000 tested, 0.71% active; active = inhibition of at least 40% at 20 µM;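 note: plate controls were DMSO wells for no effect and DEVD-CHO caspase inhibitor wells for full effect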
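Material: cell-free apoptosome with Apaf-1, procaspase-3 and caspase-9; Buffer or medium: Hepes pH 7.5 with detergent and BSA; Reagent: cytochrome c trigger plus (Z-DEVD)2-Rh110 caspase-3 substrate; Times: compound with Apaf-1, dATP, procaspase-3 30 min, then 50 min reaction, room temperature; Technique: Rh110 fluorescence intensity.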
CHOP UPR activ = activators of apoptotic arm of unfolded protein response (CHOP); activation, % at 10 µM; 330,000 tested, 0.34% active; CHO-CHOP luciferase reporter, UPR activation, luminescence; percent of tunicamycin response over DMSO baseline;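 active = at 10 µM dose, activation of 40% or more, normalized to positive control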;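 note: 100% = tunicamycin at 10 µg/mL and 0% = DMSO alone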
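Dosing – one dose, 10 µM in 0.5% DMSO · System – CHO-CHOP cells, stable luciferase reporter of PERK-eIF2a-CHOP signalling · Input – 500 cells/well · Control set – tunicamycin 10 µg/mL final as positive, DMSO-only wells as negative · Timing – 6 h compound treatment, 37 °C · Measure – % activation vs tunicamycin · Technique – luminescence read with Steady-Glo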
Mdm2-MdmX inh = inhibitors of human Mdm2/MdmX interaction. O15151+Q00987. SaOS-2 split-luciferase Mdm2/MdmX complementation, luminescence. 330,000 tested, 3% active. inhibition, % at 8 µM;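 active = inhibition of at least 50% at 8 µM in the primary screen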
Target sequence (O15151 whole entry, looked up): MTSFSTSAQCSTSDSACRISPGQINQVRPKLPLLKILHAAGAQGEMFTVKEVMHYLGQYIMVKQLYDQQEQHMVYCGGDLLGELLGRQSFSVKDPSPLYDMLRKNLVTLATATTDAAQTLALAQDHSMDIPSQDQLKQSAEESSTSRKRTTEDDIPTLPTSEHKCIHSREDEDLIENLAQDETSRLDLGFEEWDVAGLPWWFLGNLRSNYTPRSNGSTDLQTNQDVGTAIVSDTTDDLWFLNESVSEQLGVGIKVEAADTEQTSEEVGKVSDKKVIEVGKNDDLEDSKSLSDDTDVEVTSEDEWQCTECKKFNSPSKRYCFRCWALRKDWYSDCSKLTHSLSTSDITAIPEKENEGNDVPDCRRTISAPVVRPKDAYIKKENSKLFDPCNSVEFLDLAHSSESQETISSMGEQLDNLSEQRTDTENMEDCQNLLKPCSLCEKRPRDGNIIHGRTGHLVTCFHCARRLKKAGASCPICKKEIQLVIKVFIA
Target sequence (Q00987 whole entry, looked up): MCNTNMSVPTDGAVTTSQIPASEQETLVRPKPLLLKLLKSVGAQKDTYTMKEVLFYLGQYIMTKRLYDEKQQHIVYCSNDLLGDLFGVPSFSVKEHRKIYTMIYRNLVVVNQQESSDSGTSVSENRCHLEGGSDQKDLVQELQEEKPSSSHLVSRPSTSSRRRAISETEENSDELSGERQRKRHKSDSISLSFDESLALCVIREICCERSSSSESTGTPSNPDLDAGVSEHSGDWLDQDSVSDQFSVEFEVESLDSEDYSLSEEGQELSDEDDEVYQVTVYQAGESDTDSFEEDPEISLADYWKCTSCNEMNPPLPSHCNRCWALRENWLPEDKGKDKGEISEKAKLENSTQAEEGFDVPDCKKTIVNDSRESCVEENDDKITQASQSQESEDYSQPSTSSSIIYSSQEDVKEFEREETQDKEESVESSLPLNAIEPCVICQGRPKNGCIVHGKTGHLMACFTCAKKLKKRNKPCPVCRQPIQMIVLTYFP
UPR XBP1 act = activators of adaptive arm of unfolded protein response (XBP1). 330,000 tested, 0.33% active. AID 463104. CHO-XBP1 luciferase reporter, IRE1-XBP1 UPR activation, luminescence; percent of tunicamycin response, DMSO as zero. activation, % at 20 µM;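 active = versus positive control, 20 µM dose yields 30% or more activation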;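 note: 100% = tunicamycin at 10 µg/mL and 0% = DMSO only wells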
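Material: CHO cell line with stable XBP1 luciferase reporter; schedule: 16-18 h cell attachment at 37 °C, then 6 h compound exposure; signal: glow luminescence from Steady-Glo reagent; medium: serum-containing F12 medium, 10% FBS; benchmarks: tunicamycin 10 µg/mL and vehicle-only wells; read-out: percent activation relative to tunicamycin reference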
Apaf-1 inh conf = confirmation of Apaf-1 inhibitors. shares compounds with Apaf1 inhib. reconstituted apoptosome, caspase-3 DEVD-Rh110 fluorescence. inhibition, % at 20 µM. 1,800 tested, 25% active. AID 504614;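 active = mean inhibition of at least 40% at 20 µM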;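 note: plate controls were DMSO wells for no effect and DEVD-CHO caspase inhibitor control wells for full effect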
Rh110 quench = Rh110 signal interference in Apaf-1 inhibitor counter-screen | 1,800 tested, under 10 active | activation (fluorescence interference), % at 20 µM | shares compounds with Apaf1 inhib | Rh110 fluorescence interference, quenched caspase reaction;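 active = signal rise of 40% or more at 20 µM, treated as a fluorescence artifact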
Fluor interf inh = Apaf-1 inhibitor counter-screen fluorescence artifact; IC50, µM; 460 tested, under 10 active; fluorescence interference counterscreen, Apaf-1 assay format; shares compounds with Apaf1 inhib; call rule not given here
* hit, by the source's call; x = not tested or not shown.

SMILES	UBC13 polyUb	Apaf1 inhib	CHOP UPR activ	Mdm2-MdmX inh	UPR XBP1 act	Apaf-1 inh conf	Rh110 quench	others
O=C(NCCC1CCCCN1S(=O)(=O)c1ccc(F)cc1)C(=O)NCC1CCCO1 (stereo unspecified)	-0.5	3.3	1.3	11.7	-0.7	x	x
O=C(NCCCn1ccnc1)c1cccc(Cl)c1	-3.2	-0.4	-1.0	10.5	-4.5	x	x
CC(C)N1CCN(C(=O)c2ccc(OC3CCN(CCc4ccccc4)CC3)cc2)CC1	-1.2	4.9	0.5	15.4	-0.9	x	x
CC1(C)Nc2ccc(O)cc2-c2c1ssc2=S	-24.7	51.3*	-3.2	33.5	-1.9	33.6	15.2
COC(=O)CCC(=O)OC1(C)C(=O)C2=CN(C3CCCC3)C(c3ccc(OC)cc3)=CC2=C(Br)C1=O (stereo unspecified)	-92.3	64.1*	0.9	-3.2	-1.6	76.8*	5.2	Fluor interf inh=>100
N#Cc1c(N)n(CCNC(=O)c2ccc(Cl)cc2)c2nc3ccccc3nc12	-1.7	66.5*	-1.3	3.5	-0.3	21.6	4.4
O=C1C=C(Nc2ccccc2O)c2ccccc2C1=O	-322.8	96.4*	37.7	34.3	3.5	92.5*	0.6	Fluor interf inh=>100
NC(=O)[C@H](Cc1cc2ccccc2s1)NC(=O)[C@@H]1CC2(CC(c3cccc(NC(=O)[C@@H]4CCC(=O)N4)c3)=NO2)CN1C(=O)/C=C/c1c(F)cccc1Cl (stereo partly specified)	-16.4	46.9*	-1.7	22.0	-2.3	16.3	12.7
CCNc1nc(SCC(=O)Nc2ccc(Cl)c(Cl)c2)nc(N2CCOCC2)n1	-2.6	21.3	-1.0	49.1	-4.2	x	x
O=C(CSc1ccc2nnc(CCNS(=O)(=O)c3ccccc3)n2n1)Nc1nc2ccccc2s1	10.7	2.8	-0.6	3.1	0.8	x	x
CC(C)Cc1nnc(NC(=O)c2cc([N+](=O)[O-])ccc2N2CCOCC2)s1	-10.3	12.2	2.1	1.3	-3.7	x	x
COc1cccc(/C=N/NC(=O)NC23CC4CC(CC(C4)C2)C3)c1O	-5.4	40.1*	0.4	37.6	7.8	14.8	3.8
C=CCNC(=O)c1c(N)n(-c2cccc(S(N)(=O)=O)c2)c2nc3ccccc3nc12	-1.0	60.9*	-1.0	1.2	1.3	15.5	9.3
c1cc2c3c(cccc3c1)NC1(CCCCCC1)N2	-27.9	49.0*	5.2	24.4	5.9	57.4*	-3.7	Fluor interf inh=>100
CCc1ccccc1NC(=O)CN(c1ccc(OC)cc1OC)S(=O)(=O)c1ccccc1	11.4	5.0	3.2	18.9	-3.1	x	x
CN1CCN(C(=O)c2ccc3c(Cl)c4c(nc3c2)CCCC4)CC1	-1.6	-0.2	0.8	19.1	-1.9	x	x
Cc1[nH]n(-c2ccccc2)c(=O)c1N=Nc1cccc(S(=O)(=O)N2CCOCC2)c1	-71.7	45.7*	-0.3	40.0	6.1	8.8	2.2
CC1=NN(c2ccccc2)C(=O)C1	-21.5	41.3*	-1.4	-3.4	-3.1	14.8	5.0
O=C(NC1CCCCC1)C1CCC(CNS(=O)(=O)c2cccc3nsnc23)CC1 (stereo unspecified)	-2.5	0.0	-0.1	24.6	-0.4	x	x
Cc1cc(C)c(C)c(SCC(=O)Nc2oc(C)c3c(C)n[nH]c(=O)c23)c1C	3.2	8.9	-1.4	-26.2	2.8	x	x
O=C(O)c1ccc(N=N/C(=N\Nc2ccc(C(=O)O)cc2)c2ccccc2)cc1	-95.3	2.6	3.7	5.5	-3.7	x	x
Cc1c(Cl)cnc(NC(=O)COC(=O)c2ccc([N+](=O)[O-])s2)c1Cl	-20.2	40.4*	-2.8	-4.9	0.1	33.1	-0.4
Cc1oc2c(c1C(=O)N1CCC(C)CC1)C(=O)c1ccccc1C2=O	-51.8	41.5*	1.9	39.2	-4.2	33.2	-0.2
O=C1S/C(=C\C=C\c2ccco2)C(=O)N1c1ccccc1	0.7	9.9	16.9	-57.6	5.9	x	x
COCCNC(=O)c1c(N)n(-c2cccc(C)c2)c2nc3ccccc3nc12	-9.3	37.5	-0.2	26.1	-1.4	x	x
SMILES	UBC13 polyUb	Apaf1 inhib	CHOP UPR activ	Mdm2-MdmX inh	UPR XBP1 act	Apaf-1 inh conf	Rh110 quench	others
COc1cc(Cn2c(N)c(C#N)c3nc4ccccc4nc32)cc(OC)c1	21.7	57.9*	1.0	7.2	4.2	17.5	3.7
COc1cc(-c2c(C#N)c(=O)[nH]c3c2c(C)nn3-c2ccccc2)ccc1O	12.5	42.1*	-0.7	-9.4	2.8	43.3*	1.3	Fluor interf inh=>100
CCC(CO)Oc1cc(NCc2cccc(C)c2)c2ncn(C(C)C)c2c1 (stereo unspecified)	-5.8	54.2*	1.8	0.7	1.2	28.2	6.5
COc1ccc(OCc2cc(C(=O)N3CCC(OC)CC3)no2)c2ccccc12	0.5	49.3*	5.7	-94.0	0.3	24.9	6.1
CS(=O)(=O)N(CC(=O)N1CCC(C(N)=O)CC1)c1cc(C(F)(F)F)ccc1Cl	-5.2	4.2	-1.2	-26.3	0.1	x	x
Cc1ccc(C)c(OCc2nc3ccc(S(=O)(=O)Nc4c(C)n(C)n(-c5ccccc5)c4=O)cc3[nH]2)c1	-3.4	16.7	1.0	2.3	1.2	x	x
Cc1ccc(NC(=O)c2ccc(NCCN)c([N+](=O)[O-])c2)cc1	-24.2	3.9	1.7	13.0	1.8	x	x
O=C1Cc2cc([N+](=O)[O-])ccc2N1c1c(Cl)cccc1Cl	-21.5	43.2*	0.5	-12.3	0.5	11.0	1.6
O=c1cc(-c2ccc(F)cc2)[nH][nH]1	-14.3	50.3*	0.8	-7.2	1.0	2.2	-7.6
Nc1nc(Cl)nc(N(c2ccccc2)c2ccccc2)n1	4.5	1.2	-1.9	1.8	1.0	x	x
CCN1CCN(c2nc3ccccc3nc2NS(=O)(=O)c2ccc(NC(C)=O)cc2)CC1	-2.0	3.5	1.1	19.4	-1.2	x	x
O=C1c2ccccc2[C@@H]2C[C@@H](O)[C@H](Nc3cccc4ccccc34)CCN12	x	53.3*	8.3	22.0	2.6	27.5	7.5
CNC(=O)N(O)C1N(/N=C/c2c(F)cccc2Cl)C(=S)SC1(C)C (stereo unspecified)	-6.5	6.2	0.5	-15.3	-2.0	x	x
CC(C)NC[C@@H](O)c1ccc(O)c(O)c1	12.8	42.7*	-0.7	22.3	-4.6	13.9	5.5
CCN(CC)c1nc(Nc2ccccc2)nc(Oc2ccc(=O)[nH]n2)n1	3.3	0.5	2.3	10.3	-3.1	x	x
Cn1ccc2cc3c(cc21)CCN3C(=O)Nc1cccnc1	-19.6	66.0*	4.7	12.8	-6.5	15.3	4.6

Screens deposited in PubChem by Sanford-Burnham Center for Chemical Genomics.
